Common to all, as to conditions: stereoisomer not certain
The target of one assay is T1, UniProt Q8VF24.
T1 sequence (whole entry): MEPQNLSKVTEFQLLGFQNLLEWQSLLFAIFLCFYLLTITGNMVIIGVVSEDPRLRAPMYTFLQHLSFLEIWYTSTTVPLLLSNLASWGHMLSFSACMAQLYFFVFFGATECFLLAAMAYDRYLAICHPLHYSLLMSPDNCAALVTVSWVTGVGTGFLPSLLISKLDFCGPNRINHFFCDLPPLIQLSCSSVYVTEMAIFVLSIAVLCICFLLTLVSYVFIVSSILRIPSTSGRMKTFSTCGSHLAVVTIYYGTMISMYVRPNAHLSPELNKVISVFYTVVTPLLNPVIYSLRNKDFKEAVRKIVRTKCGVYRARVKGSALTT
The procedure, abridged: (§1)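 Transient luciferase assays in mammalian cell lines were common, though methods varied by source. The values come from published papers and their supplementary material, with extra details from the original authors when needed. Responsive refers to a measured signal the original authors judged statistically different from baseline, and non-responsive (inactive) to the remainder.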

For the next assay, the target named is T2, UniProt Q8VF43.
T2 sequence (whole entry): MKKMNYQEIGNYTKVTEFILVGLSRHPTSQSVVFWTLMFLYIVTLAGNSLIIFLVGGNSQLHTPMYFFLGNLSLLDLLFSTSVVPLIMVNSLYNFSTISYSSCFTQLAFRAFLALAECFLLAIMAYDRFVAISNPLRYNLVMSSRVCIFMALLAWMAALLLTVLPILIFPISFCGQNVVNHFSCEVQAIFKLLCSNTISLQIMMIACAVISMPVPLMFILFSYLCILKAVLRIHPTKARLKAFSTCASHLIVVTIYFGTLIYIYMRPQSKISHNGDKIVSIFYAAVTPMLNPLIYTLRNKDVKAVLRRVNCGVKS
Put shortly: as §1

For a further assay, the target named is T3, UniProt Q8VF44.
T3 sequence (whole entry): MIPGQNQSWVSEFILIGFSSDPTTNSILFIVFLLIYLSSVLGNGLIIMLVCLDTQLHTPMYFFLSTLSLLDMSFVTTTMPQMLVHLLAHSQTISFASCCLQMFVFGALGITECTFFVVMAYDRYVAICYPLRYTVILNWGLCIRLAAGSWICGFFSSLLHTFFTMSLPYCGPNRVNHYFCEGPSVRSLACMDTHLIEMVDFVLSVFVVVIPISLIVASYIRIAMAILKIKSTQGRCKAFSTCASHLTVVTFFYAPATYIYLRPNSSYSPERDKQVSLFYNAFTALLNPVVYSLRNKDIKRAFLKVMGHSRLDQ
The procedure, abridged:
as §1

Another assay addresses T4, UniProt Q8VF52.
T4 sequence (whole entry): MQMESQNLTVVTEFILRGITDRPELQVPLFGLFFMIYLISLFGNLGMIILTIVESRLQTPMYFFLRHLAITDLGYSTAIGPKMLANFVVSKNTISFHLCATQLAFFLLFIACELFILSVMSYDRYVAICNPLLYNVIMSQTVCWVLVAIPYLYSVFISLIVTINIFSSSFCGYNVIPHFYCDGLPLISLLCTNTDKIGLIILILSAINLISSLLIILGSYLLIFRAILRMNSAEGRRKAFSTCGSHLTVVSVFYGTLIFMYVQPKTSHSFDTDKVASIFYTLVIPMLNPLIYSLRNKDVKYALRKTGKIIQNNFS
Put shortly: as §1

The next assay has as its target T5, UniProt Q8VFG6.
T5 sequence (whole entry): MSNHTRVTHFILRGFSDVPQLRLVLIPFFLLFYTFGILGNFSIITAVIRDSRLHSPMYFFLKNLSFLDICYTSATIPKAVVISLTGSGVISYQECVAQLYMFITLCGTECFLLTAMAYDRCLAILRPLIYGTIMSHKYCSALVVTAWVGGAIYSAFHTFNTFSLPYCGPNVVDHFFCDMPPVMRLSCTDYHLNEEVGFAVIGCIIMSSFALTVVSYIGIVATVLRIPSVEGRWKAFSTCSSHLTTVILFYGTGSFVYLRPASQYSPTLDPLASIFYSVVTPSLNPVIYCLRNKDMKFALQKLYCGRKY
Put shortly:
as §1

In a further assay the target is T6, UniProt Q8VFM8.
T6 sequence (whole entry): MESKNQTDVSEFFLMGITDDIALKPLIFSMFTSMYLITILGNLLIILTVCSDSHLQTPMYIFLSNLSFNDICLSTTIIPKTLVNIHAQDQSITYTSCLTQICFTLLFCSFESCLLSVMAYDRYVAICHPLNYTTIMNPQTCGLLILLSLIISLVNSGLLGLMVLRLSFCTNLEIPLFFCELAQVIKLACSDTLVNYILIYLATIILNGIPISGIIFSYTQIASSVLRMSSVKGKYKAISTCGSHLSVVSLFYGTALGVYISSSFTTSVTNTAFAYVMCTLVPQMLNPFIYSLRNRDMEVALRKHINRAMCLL
The procedure, abridged: as §1

The target in another assay is T7, UniProt Q8VFP5.
T7 sequence (whole entry): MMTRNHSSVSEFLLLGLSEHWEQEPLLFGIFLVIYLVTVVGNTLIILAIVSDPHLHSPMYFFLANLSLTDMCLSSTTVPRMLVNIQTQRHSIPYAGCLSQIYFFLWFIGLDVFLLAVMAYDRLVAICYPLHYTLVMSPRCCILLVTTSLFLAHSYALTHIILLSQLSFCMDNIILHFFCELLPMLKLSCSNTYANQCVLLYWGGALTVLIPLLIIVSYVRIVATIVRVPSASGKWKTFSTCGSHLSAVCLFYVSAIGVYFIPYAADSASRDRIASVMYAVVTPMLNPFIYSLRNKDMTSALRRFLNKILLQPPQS
The procedure, abridged:
as §1

Another assay deals with T8, UniProt Q8VFZ6.
T8 sequence (whole entry): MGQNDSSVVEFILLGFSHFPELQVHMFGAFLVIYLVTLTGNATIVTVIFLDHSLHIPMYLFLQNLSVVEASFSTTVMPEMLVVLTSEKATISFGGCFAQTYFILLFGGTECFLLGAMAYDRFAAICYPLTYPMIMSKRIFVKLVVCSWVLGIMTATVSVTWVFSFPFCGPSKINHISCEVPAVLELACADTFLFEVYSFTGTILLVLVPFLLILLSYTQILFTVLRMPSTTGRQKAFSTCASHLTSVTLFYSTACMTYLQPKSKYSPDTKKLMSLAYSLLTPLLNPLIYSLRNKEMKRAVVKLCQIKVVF
The procedure, abridged:
as §1

The next assay concerns the target T9, UniProt Q8VG01.
T9 sequence (whole entry): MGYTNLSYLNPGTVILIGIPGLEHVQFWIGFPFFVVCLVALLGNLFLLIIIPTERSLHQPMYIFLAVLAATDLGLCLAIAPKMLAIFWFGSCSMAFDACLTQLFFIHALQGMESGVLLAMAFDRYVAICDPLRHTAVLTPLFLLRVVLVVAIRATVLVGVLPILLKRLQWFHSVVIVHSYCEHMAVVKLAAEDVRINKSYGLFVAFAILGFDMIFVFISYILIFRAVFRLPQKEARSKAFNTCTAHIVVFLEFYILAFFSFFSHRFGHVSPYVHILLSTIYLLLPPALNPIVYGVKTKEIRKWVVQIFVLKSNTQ
Put shortly: as §1

For another assay, the target named is T10, UniProt Q8VG22.
T10 sequence (whole entry): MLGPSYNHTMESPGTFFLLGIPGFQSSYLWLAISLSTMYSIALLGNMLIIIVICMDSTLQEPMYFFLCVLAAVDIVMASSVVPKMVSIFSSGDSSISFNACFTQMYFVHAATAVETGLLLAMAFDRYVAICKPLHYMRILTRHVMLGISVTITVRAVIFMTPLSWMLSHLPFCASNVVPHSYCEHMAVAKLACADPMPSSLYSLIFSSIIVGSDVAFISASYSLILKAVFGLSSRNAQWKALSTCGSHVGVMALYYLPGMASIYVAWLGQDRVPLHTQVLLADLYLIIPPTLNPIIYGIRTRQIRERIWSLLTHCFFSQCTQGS
The procedure, abridged:
as §1

In a further assay the target is UniProt Q8VG26. Put shortly: as §1
Chain of UniProt Q8VG26 (Q8VG26 as listed by the source): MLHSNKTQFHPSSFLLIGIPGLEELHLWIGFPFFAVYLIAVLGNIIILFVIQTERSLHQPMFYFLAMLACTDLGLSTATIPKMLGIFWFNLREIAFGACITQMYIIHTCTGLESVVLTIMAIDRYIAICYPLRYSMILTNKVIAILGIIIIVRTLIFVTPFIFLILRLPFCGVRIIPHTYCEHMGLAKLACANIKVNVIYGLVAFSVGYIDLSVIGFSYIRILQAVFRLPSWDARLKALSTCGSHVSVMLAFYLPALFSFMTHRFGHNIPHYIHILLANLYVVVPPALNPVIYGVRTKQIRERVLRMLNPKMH

Each structure is given as a SMILES string.
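Note: active if original authors judged signal statistically different from baseline.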

Regarding `CCCCCCCCCCO`, the “odorant receptor agonist call” value in the assay with UniProt Q8VF24, with UniProt Q8VF43, in the assay with UniProt Q8VF44, with UniProt Q8VF52, with UniProt Q8VFG6 and with UniProt Q8VFM8 was “inactive” each time. Moreover, the “odorant receptor agonist call” value in the assay with UniProt Q8VFP5, with UniProt Q8VFZ6, in the assay with UniProt Q8VG01 and in the assay with UniProt Q8VG22 was “inactive” throughout.
Turning to `CCCCCCC(=O)[O-].[H+]`, the “odorant receptor agonist call” value with UniProt Q8VF24, with UniProt Q8VF44, in the assay with UniProt Q8VF52, with UniProt Q8VFG6, with UniProt Q8VFZ6 and with UniProt Q8VG22 was “inactive” throughout. In the assay with UniProt Q8VG26, the “odorant receptor agonist call” value is “inactive”. In the assay with UniProt Q8VG01, the “odorant receptor agonist call” value is “active”.
For `CC=Cc1ccc(OC)cc1`, the “odorant receptor agonist call” value with UniProt Q8VF43, with UniProt Q8VF52, in the assay with UniProt Q8VFM8, with UniProt Q8VFP5 and with UniProt Q8VG01 was “inactive” in each case.
For `Cc1occc1SSc1ccoc1C`, the “odorant receptor agonist call” value with UniProt Q8VF43, with UniProt Q8VF52, in the assay with UniProt Q8VFM8, with UniProt Q8VFP5 and with UniProt Q8VG01 was “inactive” throughout.
With `CCCCOC(=O)C(C)OC(=O)CCC` (stereo not given), the “odorant receptor agonist call” value in the assay with UniProt Q8VF24, with UniProt Q8VF44, with UniProt Q8VF52, in the assay with UniProt Q8VFG6, with UniProt Q8VFZ6 and with UniProt Q8VG01 was “inactive” in each case. Besides, in the assay with UniProt Q8VG22, the “odorant receptor agonist call” value was “inactive”.
As for `CCCC(=O)C(C)=O`, the “odorant receptor agonist call” value with UniProt Q8VF24, with UniProt Q8VF43, in the assay with UniProt Q8VF44, with UniProt Q8VF52, with UniProt Q8VFG6 and with UniProt Q8VFM8 was “inactive” throughout. The “odorant receptor agonist call” value with UniProt Q8VFP5, with UniProt Q8VFZ6 and with UniProt Q8VG01 was “inactive” each time. Besides, the “odorant receptor agonist call” value with UniProt Q8VG22 is “active”.
On to `CC(=O)C=CC1=C(C)CCCC1(C)C`, for which the “odorant receptor agonist call” value with UniProt Q8VF43, with UniProt Q8VFM8, with UniProt Q8VFP5 and with UniProt Q8VG01 was “inactive” throughout. Besides, in the assay with UniProt Q8VF52, the “odorant receptor agonist call” value was “active”.
Regarding `CC=CC(=O)C1=C(C)CCCC1(C)C`, the “odorant receptor agonist call” value in the assay with UniProt Q8VF43, with UniProt Q8VFM8, with UniProt Q8VFP5 and with UniProt Q8VG01 was “inactive” in each case. Besides, the “odorant receptor agonist call” value with UniProt Q8VF52 was “active”.
On to `CC(CC=O)CCCC(C)(C)O` (stereo not given), for which the “odorant receptor agonist call” value with UniProt Q8VF43, in the assay with UniProt Q8VF52, with UniProt Q8VFM8, with UniProt Q8VFP5 and in the assay with UniProt Q8VG01 was “inactive” in each case.
For the molecule `CCCCCCC(C)O` (stereo not given), the “odorant receptor agonist call” value with UniProt Q8VF43, with UniProt Q8VF52, with UniProt Q8VFM8, in the assay with UniProt Q8VFP5 and with UniProt Q8VG01 was “inactive” each time.
Regarding `CCc1nccnc1CC`, the “odorant receptor agonist call” value with UniProt Q8VF43, in the assay with UniProt Q8VF52, with UniProt Q8VFM8, with UniProt Q8VFP5 and in the assay with UniProt Q8VG01 was “inactive” each time.
As for `CCC(=O)C(=O)CC`, the “odorant receptor agonist call” value in the assay with UniProt Q8VF24, with UniProt Q8VF43, in the assay with UniProt Q8VF44, with UniProt Q8VF52, in the assay with UniProt Q8VFG6 and with UniProt Q8VFM8 was “inactive” in each case. For the same molecule, the “odorant receptor agonist call” value in the assay with UniProt Q8VFP5, in the assay with UniProt Q8VFZ6 and in the assay with UniProt Q8VG01 was “inactive” each time. The “odorant receptor agonist call” value in the assay with UniProt Q8VG22 was “active”.
In the case of `CCCCOC=O`, the “odorant receptor agonist call” value with UniProt Q8VF24, with UniProt Q8VF43, in the assay with UniProt Q8VF44, in the assay with UniProt Q8VF52, with UniProt Q8VFG6 and with UniProt Q8VFM8 was “inactive” each time. Further, the “odorant receptor agonist call” value with UniProt Q8VFP5, in the assay with UniProt Q8VFZ6, with UniProt Q8VG01 and with UniProt Q8VG22 was “inactive” throughout.
On to `CC(=O)OCCc1ccccc1`, for which the “odorant receptor agonist call” value with UniProt Q8VF43, with UniProt Q8VF52, in the assay with UniProt Q8VFM8, with UniProt Q8VFP5 and with UniProt Q8VG01 was “inactive” each time.
Turning to `c1ccccc1`, the “odorant receptor agonist call” value with UniProt Q8VF24, with UniProt Q8VF43, with UniProt Q8VF44, in the assay with UniProt Q8VF52, in the assay with UniProt Q8VFG6 and with UniProt Q8VFM8 was “inactive” in each case. Also, the “odorant receptor agonist call” value with UniProt Q8VFP5, with UniProt Q8VFZ6, in the assay with UniProt Q8VG01 and in the assay with UniProt Q8VG22 was “inactive” in each case.

These data come from the M2OR odorant receptor database.
